Only a sample is shown.
Apaf1 activ = human Apaf-1 activation; O14727; Apaf-1 apoptosome caspase-3 activation, DEVD-Rh110 fluorescence; hits give low values; activity change, negative = activation, % at 20 µM; 0.31% of 330,000 active; AID 489031;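 active = activity change at or below -40% at 20 µM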
Target sequence (O14727 whole entry, looked up): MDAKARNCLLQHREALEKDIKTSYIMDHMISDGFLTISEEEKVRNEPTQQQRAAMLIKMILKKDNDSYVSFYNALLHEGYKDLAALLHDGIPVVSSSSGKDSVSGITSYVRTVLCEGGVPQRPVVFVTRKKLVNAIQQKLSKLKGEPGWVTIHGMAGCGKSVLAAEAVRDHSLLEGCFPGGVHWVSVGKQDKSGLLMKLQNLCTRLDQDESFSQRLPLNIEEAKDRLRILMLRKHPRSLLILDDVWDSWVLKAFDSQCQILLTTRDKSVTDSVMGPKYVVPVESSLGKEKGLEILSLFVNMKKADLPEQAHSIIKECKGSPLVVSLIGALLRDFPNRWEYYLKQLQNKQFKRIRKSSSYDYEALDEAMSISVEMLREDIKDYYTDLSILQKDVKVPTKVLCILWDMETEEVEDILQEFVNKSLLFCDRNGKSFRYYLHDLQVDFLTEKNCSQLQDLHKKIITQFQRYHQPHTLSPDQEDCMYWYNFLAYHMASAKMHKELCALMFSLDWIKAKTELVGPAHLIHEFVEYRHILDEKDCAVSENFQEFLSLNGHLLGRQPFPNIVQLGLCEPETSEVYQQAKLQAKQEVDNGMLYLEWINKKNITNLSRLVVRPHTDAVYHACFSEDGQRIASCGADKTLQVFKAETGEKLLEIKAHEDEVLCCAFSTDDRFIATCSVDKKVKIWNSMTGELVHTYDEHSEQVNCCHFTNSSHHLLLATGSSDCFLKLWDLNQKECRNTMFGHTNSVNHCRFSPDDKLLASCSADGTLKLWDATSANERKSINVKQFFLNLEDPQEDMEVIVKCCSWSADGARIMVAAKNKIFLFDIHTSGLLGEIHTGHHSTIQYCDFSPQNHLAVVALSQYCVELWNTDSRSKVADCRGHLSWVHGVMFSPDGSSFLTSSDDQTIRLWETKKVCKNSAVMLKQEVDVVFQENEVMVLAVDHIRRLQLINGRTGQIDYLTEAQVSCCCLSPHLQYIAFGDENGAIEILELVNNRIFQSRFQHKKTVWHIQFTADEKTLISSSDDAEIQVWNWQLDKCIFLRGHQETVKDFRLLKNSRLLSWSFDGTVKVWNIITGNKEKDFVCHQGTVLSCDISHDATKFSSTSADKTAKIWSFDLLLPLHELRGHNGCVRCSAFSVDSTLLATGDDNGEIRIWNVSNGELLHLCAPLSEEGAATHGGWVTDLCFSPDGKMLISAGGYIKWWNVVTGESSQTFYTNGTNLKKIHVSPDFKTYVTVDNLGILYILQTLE
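System: Reconstituted apoptosome of Apaf-1, cytochrome c, caspase-9, procaspase-3 | Reagent: dATP, cytochrome c, and (Z-DEVD)2-Rh110 caspase-3 substrate | Times: 30 min compound preincubation and 50 min reaction, both room temperature | Detection: Caspase-3-released Rh110 fluorescence, 540 nm emission, 480 nm excitation | Measure: Caspase-3 activity via Apaf-1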
Rh110 interf act = Rh110 signal interference in Apaf-1 activator counter-screen; fluorescence interference (activity change), % at 20 µM, hits read low; 980 tested, under 10 active; Rh110 fluorescence interference, quenched caspase reaction, Ex480/Em540; shares compounds with Apaf1 activ;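 active = mean activity change at or below -40% when tested at 20 µM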
Apaf-1 act conf = Apaf-1 (human) activation, single-dose confirmed; shares compounds with Apaf1 activ; reconstituted apoptosome caspase-3 activity, DEVD-Rh110 fluorescence; hits give low values; activity change, negative = activation, % at 20 µM; 5% of 980 active; AID 504617;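 active = mean activity change at or below -40%, meaning activation of 40% or more, at 20 µM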
Active calls of the source: *; nt = not tested or not shown.

SMILES | Apaf1 activ | Rh110 interf act | Apaf-1 act conf
Cc1oc2c(c1C(=O)NCc1cccnc1)C(=O)c1ccccc1C2=O | 86 | nt | nt
O=C(NCC(c1ccco1)N1CCCC1)c1cccc(S(=O)(=O)Nc2ccc(Br)cc2)c1 (stereo not drawn) | 59 | nt | nt
N#Cc1c(N)n(CCNC(=O)c2cccs2)c2nc3ccccc3nc12 | 90 | nt | nt
CN[C@H]1CC[C@@H](c2ccc(Cl)c(Cl)c2)c2ccccc21 | 50 | nt | nt
CC(=O)NC1=C(NC2CCS(=O)(=O)C2)C(=O)c2ccccc2C1=O (stereo not drawn) | 41 | nt | nt
Oc1ccc(C[C@@H]2CNCCN2CCC23CC4CC(CC(C4)C2)C3)cc1 | 47 | nt | nt
COc1ccc2c(c1)Cc1sc(NC(=O)c3cccnc3)nc1-2 | 89 | nt | nt
CC(=O)Nc1c(I)c(NC(C)=O)c(I)c(C(=O)O)c1I | 11 | nt | nt
CN(C)c1ccc(C(=S)N2CCCCC2)cc1 | -335* | -3 | 2
COc1cc(/C=C/C(=O)OCC(=O)Nc2ccc(C)cc2[N+](=O)[O-])ccc1O | -94* | -2 | -37
C#CCOCCOCCOCCNc1nc(N2CCN(C(=O)CCCCCCCCCCNC(=O)[C@H]([C@@H](C)CC)n3cc(CCCCN=C(N)N)nn3)CC2)nc(N2CCN(C(=O)CCCCCCCCCCNC(=O)[C@H]([C@@H](C)CC)n3cc(CCCCN=C(N)N)nn3)CC2)n1 | 41 | nt | nt
O=C(N/N=C\c1ccc(-c2ccccc2[N+](=O)[O-])o1)C1COc2ccccc2O1 (stereo not drawn) | 79 | nt | nt
COC(=O)CCC(=O)OC1(C)C(=O)C2=CN(CC3CC3)C(c3ccc(OC)cc3)=CC2=C(Br)C1=O (stereo not drawn) | 66 | nt | nt
Fc1ccc(NC(=S)Nc2cccc3ccccc23)cc1 | 85 | nt | nt
COc1cc(NC2CCCCC2O)c2nc(-c3ccc(Cl)cc3)ccc2c1 (stereo not drawn) | 55 | nt | nt
CCOC(=O)N1CCN(C(=O)C2CCN(S(=O)(=O)c3ccc(OCC)cc3)CC2)CC1 | -164* | -3 | 18
C#CCOCCOCCOCCNc1nc(N2CCN(C(=O)[C@H](CCCCN)n3cc(CN)nn3)CC2)nc(N2CCN(C(=O)[C@H](CCCCN)n3cc(CN)nn3)CC2)n1 | 44 | nt | nt
COc1ccc(NC(=O)c2ccc(-c3ccc(-c4noc(C)n4)cc3C)cc2)cc1N1CCN(C)CC1 | 57 | nt | nt
Nc1ccc(N2CCCCCC2)cc1 | 93 | nt | nt
COc1cc(OC)c(C2CC(=O)N3CN(c4ccccc4C)CSC3=C2C#N)cc1OC (stereo not drawn) | 66 | nt | nt
CCN1CCc2c(sc(NC(=O)c3ccc4ccccc4c3)c2C(N)=O)C1 | 40 | nt | nt
Cc1ccc(OCC(=O)N/N=C\c2c(C)n(C)c3ccccc23)c([N+](=O)[O-])c1 | 42 | nt | nt
O=C1C(NS(=O)(=O)c2cccs2)=C(N2CCN(c3cccc(C(F)(F)F)c3)CC2)C(=O)c2ccccc21 | 48 | nt | nt
CCCNc1c(F)c(F)c2c(C)c3ccccc3nc2c1F | 51 | nt | nt
Cc1cc2cc(C(c3nnnn3Cc3ccco3)N3CCc4ccccc4C3)c(=O)[nH]c2cc1C (stereo not drawn) | 41 | nt | nt
SMILES | Apaf1 activ | Rh110 interf act | Apaf-1 act conf
Cc1ccc(S(=O)(=O)N(C)c2ccccc2C(=O)NC2CCCC2)cc1 | -59* | 4 | 14
c1ccc2c(c1)CC/C2=N/Nc1nc2ccccc2[nH]1 | 57 | nt | nt
O=C(NCCCn1ccnc1)c1noc2c1CCc1ccccc1-2 | 47 | nt | nt
O=C(O)CCCN1C(=O)/C(=C/c2ccc(-c3nc4ccccc4s3)o2)SC1=S | -406* | 11 | -23
Cc1ccc(Oc2nsnc2N2CCOCC2)cc1 | -106* | 4 | 13
CC(=O)c1ccc(N2CCN(C(=O)CCN3C(=S)NC(C)(C)CC3C)CC2)cc1 (stereo not drawn) | -139* | 7 | 16
c1ccc(C[C@H]2CNCCN2CCCCC2CCCCC2)cc1 | 49 | nt | nt
Cc1cc(N2CCN(c3ccc([N+](=O)[O-])c4cccnc34)CC2)c2ccccc2n1 | 60 | nt | nt
CCOC(=O)c1c(N)n(CCOC(=O)c2cccs2)c2nc3ccccc3nc12 | 95 | nt | nt
C[C@H](NC(=O)c1ccc(C(C)(C)C)cc1)C(=O)N1CCN(C/C=C/c2ccccc2)CC1 | 43 | nt | nt
Nc1ccc2ncccc2c1 | 86 | nt | nt
Nc1ccc(N2CCOCC2)c2nonc12 | 84 | nt | nt
CN(C)CCC(c1ccc(Cl)cc1)c1ccccn1 (stereo not drawn) | -9 | nt | nt
O=C1C(O)=C(O)C(=O)c2ccccc21 | 92 | nt | nt
COc1ccc(C(=O)c2c(C(F)(F)F)oc3c2C(=O)c2ccccc2C3=O)cc1 | 79 | nt | nt
COC(=O)c1cc(S(=O)(=O)NCc2cccc(Br)c2)c[nH]1 | -53* | -1 | 6
Cc1ccc(F)cc1NC(=S)NCCc1ccccc1 | -523* | -5 | 19
N#Cc1c(NCCCO)nc(NCc2ccccc2)c2c1CCN(Cc1ccccc1)C2 | 69 | nt | nt
COc1cc([N+](=O)[O-])ccc1NC(=O)NNC(=O)c1sccc1C | -60* | 8 | 12
Cc1cccc(-n2c(N)c(C(=O)NCCN3CCOCC3)c3nc4ccccc4nc32)c1 | 51 | nt | nt
Cc1cccc(C(=O)N/C(=C\c2ccco2)C(=O)N2CCCC2)c1 | -134* | 1 | 4
CCCCCCCCCCCCCCCC[n+]1ccc(C(N)=O)cc1 | 73 | nt | nt
Cc1ccc(/C=C/c2onc(C)c2S(=O)(=O)N2CCC(C(=O)N3CCN(C)CC3)CC2)cc1 | 45 | nt | nt
O=C(NCCOc1nc(N2CCCCC2)nc(N2CCCCC2)n1)Nc1ccccc1 | 41 | nt | nt
O=C(CSc1nncc2ccccc12)N1CCOCC1 | -543* | 1 | 7
SMILES | Apaf1 activ | Rh110 interf act | Apaf-1 act conf
Cc1cc2nc(SCC(=O)Nc3nonc3C)c3c(c2cc1C)CCCC3 | -48* | 5 | 16
CC(Oc1ccc2ccccc2c1)C(=O)NNC(=O)Nc1ccccc1F (stereo not drawn) | -132* | -5 | 11
Cc1c(O)cccc1C(=O)N[C@@H](CSc1ccccc1)[C@H](O)CN1C[C@H]2CCCC[C@H]2C[C@H]1C(=O)NC(C)(C)C | 30 | nt | nt
CC1=NN(c2ccc(C)cc2C)C(=O)C1C(c1ccccc1)C1C(=O)N(c2ccc(C)cc2C)N=C1C (stereo not drawn) | 67 | nt | nt
CSc1ccc2c(c1)C(N1CCN(C)CC1)Cc1ccccc1S2 (stereo not drawn) | 48 | nt | nt
CC(C)C[C@@H]1CN=C(N)N1C[C@@H]1CCCN1C[C@@H](C(C)C)N1C[C@@H](Cc2ccccc2)N(CCc2ccc(Cl)c(Cl)c2)C1=N | 63 | nt | nt
CC(C)(C)c1ccc(S(=O)(=O)/N=C2\C=C(NS(=O)(=O)c3ccccc3)C(=O)c3ccccc32)cc1 | 46 | nt | nt
COc1ccc(OCC(=O)N/N=C(\C)c2cccs2)cc1 | -81* | 2 | 15
Cc1c(NC(=O)CSc2ccc3c(c2)OCCO3)c(=O)n(-c2ccccc2)n1C | -46* | 11 | 9
Cc1ccccc1-n1c(C)nc2ccccc21 | -75* | -6 | 5
CC(=O)c1ccc(NC(=S)Nc2cccc3ccccc23)cc1 | 45 | nt | nt
C[n+]1cccc2c(Br)ccc([O-])c21 | 98 | nt | nt
Cc1cc2nn(-c3ccc(Cl)cc3)nc2cc1N | 49 | nt | nt
COc1ccc(/C=N/n2c(C)nc3sc(C)c(C)c3c2=O)cc1OC | -145* | 15 | 12
Nc1ccc(C(=O)N/N=C/c2cccc(Oc3ccccc3)c2)cc1 | -64* | -4 | 14
COCCn1c(=S)[nH]c2cc(OC)c(OC)cc2c1=O | -93* | 2 | 7
CCN1CCN(C2=C(NS(=O)(=O)c3ccc(C)cc3)C(=O)c3ccccc3C2=O)CC1 | 77 | nt | nt
